Data from ChEMBL document CHEMBL2086264.
≈ marks a conversion by molar mass, not a printed value. Calls of active or inactive are those of the source. The calls are words filed in the database; no cut-off is given here.

Key:
[1] = test system: Staphylococcus aureus subsp. aureus RN4220; test: Inhibition of PlsY in Staphylococcus aureus RN4220 harboring gpsA mutant assessed as Fab4-mediated fatty acid chain elongation measured as 17C fatty acid level at 50 uM after 2.5 hrs by mass spectrophotometry; set-up: scale not given: the % may be the effect or the level left
Summary of the method: (§1)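 RN4220 grown in Luria-Bertani broth at 37°C with 225 rpm shaking to OD600 0.5. 50 mL cultures treated for 2.5 h alongside a DMSO control. Lipids extracted by Bligh–Dyer and fatty acids analyzed by gas chromatography. Weight percent, mean of duplicates; not detected means <1%.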

[2] = test system: Staphylococcus aureus subsp. aureus RN4220; test: Inhibition of PlsY in Staphylococcus aureus RN4220 harboring gpsA mutant assessed as Fab4-mediated fatty acid chain elongation measured as 16C fatty acid level at 50 uM after 2.5 hrs by mass spectrophotometry; set-up: scale not given: the % may be the effect or the level left; summary of the method: as §1
[3] = test system: Staphylococcus aureus subsp. aureus RN4220; test: Inhibition of PlsY-mediated lipid synthesis in Staphylococcus aureus RN4220 harboring gpsA mutant assessed as inhibition of [14C]acetate incorporation into fatty acid incubated for 15 mins prior to [14C]acetate addition measured after 30 mins by scintillation counting
Summary of the method: (§2)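 Mid-log S. aureus RN4220 (OD600 0.5) split into 10 mL aliquots. Compound or DMSO added for 15 min, then 10 µCi [14C]acetate for 30 min. Cells PBS-washed, lipids extracted by Bligh–Dyer, scintillation counted and normalized to OD600. Duplicates, mean with standard error.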

Bacillus anthracis [4] = test: Antibacterial activity against Bacillus anthracis after overnight incubation by microbroth dilution assay; format: functional
[5] = test system: Staphylococcus aureus subsp. aureus RN4220; test: Inhibition of PlsY in Staphylococcus aureus RN4220 harboring gpsA mutant assessed as Fab4-mediated fatty acid chain elongation measured as 20C fatty acid level at 50 uM after 2.5 hrs by mass spectrophotometry; set-up: scale not given: the % may be the effect or the level left; summary of the method: as §1
[6] = test system: Staphylococcus aureus subsp. aureus RN4220; test: Inhibition of PlsY in Staphylococcus aureus RN4220 harboring gpsA mutant assessed as Fab4-mediated fatty acid chain elongation measured as 15C fatty acid level at 50 uM after 2.5 hrs by mass spectrophotometry; set-up: scale not given: the % may be the effect or the level left; summary of the method: as §1
[7] = test system: Staphylococcus aureus subsp. aureus RN4220; test: Inhibition of PlsY in Staphylococcus aureus RN4220 harboring gpsA mutant assessed as Fab4-mediated fatty acid chain elongation measured as 20C fatty acid level at 25 uM after 2.5 hrs by mass spectrophotometry; set-up: scale not given: the % may be the effect or the level left; summary of the method: as §1
[8] = test system: Staphylococcus aureus subsp. aureus RN4220; test: Inhibition of PlsY in Staphylococcus aureus RN4220 harboring gpsA mutant assessed as Fab4-mediated fatty acid chain elongation measured as 19C fatty acid level at 50 uM after 2.5 hrs by mass spectrophotometry; set-up: scale not given: the % may be the effect or the level left; summary of the method: as §1
[9] = Inhibition of Staphylococcus aureus PlsY expressed in Escherichia coli FB23281 using [U-14C]glycerol-PO4 as substrate after 20 mins by scintillation counting
Summary of the method: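 Membranes from E. coli FB23281 (ΔplsY) expressing S. aureus PlsY (SA1187), 4 µg per reaction. pH 7.4 buffer of 100 mM Tris–HCl, 150 mM NaCl, 1 mg/mL BSA and 5 mM Na3VO4, with 100 µM [U-14C]glycerol-PO4. Started with 16:0-PO4 (final 100 µM), 20 min at 37°C. Spotted on filter discs, washed in graded ice-cold TCA, scintillation counted.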

[10] = test system: Staphylococcus aureus subsp. aureus RN4220; test: Inhibition of PlsY in Staphylococcus aureus RN4220 harboring gpsA mutant assessed as 34C phophotidylglycerol formation at 25 uM after 2.5 hrs by mass spectrophotometry
Summary of the method: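 RN4220 grown in Luria-Bertani broth at 37°C to OD600 0.5. 50 mL aliquots treated for 2.5 h alongside a DMSO control. Cells PBS-washed, lipids extracted by Bligh–Dyer. Phosphatidylglycerol molecular species distribution determined by mass spectrometry.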

[11] = test system: Staphylococcus aureus subsp. aureus RN4220; test: Inhibition of PlsY-mediated lipid synthesis in Staphylococcus aureus RN4220 harboring gpsA mutant assessed as inhibition of [14C]acetate incorporation into fatty acid at 50 uM incubated for 15 mins prior to [14C]acetate addition measured after 30 mins by scintillation counting; summary of the method: as §2
Bacillus anthracis [12] = test: Inhibition of RNA synthesis in Bacillus anthracis sterne assessed as Inhibition of [3H]uracil incorporation into RNA incubated for 15 mins prior to [3H]uracil addition measured after 30 mins by scintillation counting; format: functional, organism-based
Staphylococcus aureus [13] = test: Growth inhibition of Staphylococcus aureus RN4220 harboring gpsA mutant at 6.25 to 100 uM measured immediately by spectrophotometry; format: functional, organism-based
[14] = test system: Staphylococcus aureus subsp. aureus RN4220; test: Inhibition of PlsY in Staphylococcus aureus RN4220 harboring gpsA mutant assessed as Fab4-mediated fatty acid chain elongation measured as 18C fatty acid level at 25 uM after 2.5 hrs by mass spectrophotometry; set-up: scale not given: the % may be the effect or the level left; summary of the method: as §1
Staphylococcus aureus [15] = test: Inhibition of RNA synthesis in Staphylococcus aureus RN4220 harboring gpsA mutant assessed as inhibition of [3H]uracil incorporation into RNA at 50 uM incubated for 15 mins before [3H]uracil addition measured after 30 mins by scintillation counting; format: functional, organism-based
Summary of the method: (§3)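 RN4220 at OD600 0.5 in 10 mL aliquots, 15 min with compound. Then 30 min with 10 µCi label: 3H amino acid mix (protein), [3H]thymidine (DNA) or [3H]uracil (stable RNA). Cells collected on 0.45 µm filters, counted, OD600-normalized and expressed relative to untreated cells. Duplicates, mean with standard error.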

[16] = test system: Staphylococcus aureus subsp. aureus RN4220; test: Inhibition of PlsY in Staphylococcus aureus RN4220 harboring gpsA mutant assessed as Fab4-mediated fatty acid chain elongation measured as 18C fatty acid level at 50 uM after 2.5 hrs by mass spectrophotometry; set-up: scale not given: the % may be the effect or the level left; summary of the method: as §1
[17] = test system: Staphylococcus aureus subsp. aureus RN4220; test: Inhibition of PlsY in Staphylococcus aureus RN4220 harboring gpsA mutant assessed as Fab4-mediated fatty acid chain elongation measured as 21C fatty acid level at 25 uM after 2.5 hrs by mass spectrophotometry; set-up: scale not given: the % may be the effect or the level left; summary of the method: as §1
[18] = test system: Staphylococcus aureus subsp. aureus RN4220; test: Inhibition of PlsY-mediated lipid synthesis in Staphylococcus aureus RN4220 assessed as inhibition of [14C]acetate incorporation into membrane phospholipids incubated for 15 mins prior to [14C]acetate addition measured after 30 mins by scintillation counting
Summary of the method: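 Cultures grown from OD600 0.1 to 0.5, split into 10 mL aliquots, exposed to inhibitor or DMSO control for 15 min, then pulsed with [14C]acetate (10 µCi) for 30 min. Cells washed 4× in PBS, lipids extracted by Bligh and Dyer, counted by scintillation and normalized to OD600. Duplicates, mean with standard error.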

Bacillus subtilis = test: Antibacterial activity against Bacillus subtilis ATCC 23857 after overnight incubation by microbroth dilution assay; format: functional
Summary of the method: (§4)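 CLSI M7A7 microbroth dilution in Mueller-Hinton broth; S. pneumoniae broth given 5% lysed horse blood. DMSO stocks of 10 mg/mL; twofold dilutions to final 200–0.0125 µg/mL. Mid-log inoculum (OD600 0.5) diluted to final OD600 0.0005 (~10^5 CFU/mL). Overnight at 37°C; MIC is the lowest concentration inhibiting 90% of visible growth.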

Staphylococcus aureus [19] = test: Inhibition of protein synthesis in Staphylococcus aureus RN4220 harboring gpsA mutant assessed as inhibition of [3H]amino acid incorporation into protein at 50 uM incubated for 15 mins before [3H]amino acid addition measured after 30 mins by scintillation counting; format: functional, organism-based; summary of the method: as §3
Staphylococcus aureus [20] = test: Antibacterial activity against Staphylococcus aureus ATCC 29213 after overnight incubation by microbroth dilution assay; format: functional; summary of the method: as §4
Bacillus anthracis [21] = test: Inhibition of protein synthesis in Bacillus anthracis sterne assessed as Inhibition of [3H]amino acid incorporation into protein incubated for 15 mins prior to [3H]amino acid addition measured after 30 mins by scintillation counting; format: functional, organism-based

Which Activity [1] does the source give for `O=C(CCCCCCCc1ccccc1)NS(=O)(=O)Oc1ccccc1` here?
Its Activity is 8%.

And the Activity [2]?
The Activity was 6%.

What about the inhibition [3] of the same molecule?
The inhibition was “Dose-dependent effect”.

And the MIC90 (Bacillus anthracis [4])?
Its MIC90 is 6.25 µg/mL (≈ 16.6 µM).

What about the Activity [5] of the same molecule?
Its Activity is 13%.

What about the Activity [6] of the same molecule?
The Activity was 32%.

What about the Activity [7] of the same molecule?
The Activity was 9%.

What about the Activity [8] of the same molecule?
The Activity was 14%.

And the IC50 [9]?
Its IC50 is 25 µM.

And the inhibition [10]?
The inhibition was “Active”.

And the inhibition [11]?
The inhibition was “Active”.

And the inhibition (Bacillus anthracis [12])?
Its inhibition is “Active”.

And the “growth inhibition (GI)” value (Staphylococcus aureus [13])?
The value was “inactive”.

What about the Activity [14] of the same molecule?
Its Activity is 9%.

What about the inhibition (Staphylococcus aureus [15]) of the same molecule?
The inhibition was “inactive”.

And the Activity [16]?
The Activity was 12%.

And the Activity [17]?
The Activity was 12%.

What about the inhibition [18] of the same molecule?
Its inhibition is “Dose-dependent effect”.

What about the MIC90 (Bacillus subtilis) of the same molecule?
Its MIC90 is greater than 200 µg/mL.

What about the inhibition (Staphylococcus aureus [19]) of the same molecule?
Its inhibition is “inactive”.

What about the MIC90 (Staphylococcus aureus [20]) of the same molecule?
The MIC90 was 12.5 µg/mL (≈ 33.3 µM).

And the inhibition (Bacillus anthracis [21])?
The inhibition was “Active”.
